# Bioassay records: PubChem, several laboratories
# In the library only some 3% were active in any assay of this set; here they are far more common.
# DNA FID counter = displaces DNA intercalator in HCV helicase counter-screen; DNA fluorescent intercalator displacement, fluorescence; inhibition, % at 7.9 µM; hit rate 0.17% among 290,000; in the data active means inhibition above about 37%;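 further: 0% = vehicle and 100% = reference compound; higher means more ethidium bromide displaced from hairpin DNA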
# Kir21 block = inhibitors of mouse Kir2.1 inward-rectifier potassium channel; HEK293-Kir2.1, FluxOR thallium flux fluorescence; stronger effect = lower value; hit rate 0.85% among 310,000; P35561; AID 1672; B-score at 10 µM;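 active means fluorescence ratio B-score at or below minus 3 SD of library scores, with starting-brightness B-score within 2 SD, cut at about -4.2 in these data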;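 further: channel flux triggered by added potassium and thallium sulfate stimulus; B-score of peak minus minimum fluorescence over baseline after thallium stimulus; more negative B-score means stronger Kir2.1 block with less thallium influx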
# TMEM16A act = activates or potentiates the mouse TMEM16A chloride channel; AID 623877; HEK293 TMEM16A/YFP-H148Q/I152L, iodide quench fluorescence; stronger effect = lower value; B-score at 10 µM; hit rate 0.3% among 340,000;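 active means fluorescence-ratio B-score plate-corrected deviation score at least 3 library SD below zero, with starting fluorescence score within 5 deviations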;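 further: channel opened by trigger with iodide after compound preincubation; score built on the fluorescence ratio of max minus min over baseline; more negative score means more quench and so TMEM16A activation or potentiation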
# SR-BI DiI-HDL act = SR-BI HDL lipid transfer activation | CHO ldlA[mSR-BI] cells, DiI-HDL uptake fluorescence, 3 h; 100 = double the neutral-control signal | activation, % at 12.5 µM | hit rate 0.096% among 320,000 | AID 504775;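 active means mean replicate activation of at least 60% and every replicate at or above 60%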;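 further: 0% = median plate neutral-control signal and 100% = twice that signal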
#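 Material: SR-BI-overexpressing, LDLR-lacking CHO cells; schedule: compound exposure 3 h, 37 °C; reagent: DiI-labelled HDL at 10 µg/mL final; technique: bottom-read fluorescence, 550/595 nm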
# SR-BI DiI inh = blocks mouse SR-BI lipid uptake from DiI-HDL; Q61009; inhibition, % at 12.5 µM; ldlA[mSR-BI] CHO cells, DiI-HDL uptake fluorescence, 3 h; hit rate 0.96% among 320,000; AID 488896;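 active means mean replicate inhibition of at least 70% and a set share of replicates each scoring 70 or more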;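 further: 0% = median of neutral control wells and 100% = median of positive control wells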
# Target sequence (Q61009 whole entry, looked up): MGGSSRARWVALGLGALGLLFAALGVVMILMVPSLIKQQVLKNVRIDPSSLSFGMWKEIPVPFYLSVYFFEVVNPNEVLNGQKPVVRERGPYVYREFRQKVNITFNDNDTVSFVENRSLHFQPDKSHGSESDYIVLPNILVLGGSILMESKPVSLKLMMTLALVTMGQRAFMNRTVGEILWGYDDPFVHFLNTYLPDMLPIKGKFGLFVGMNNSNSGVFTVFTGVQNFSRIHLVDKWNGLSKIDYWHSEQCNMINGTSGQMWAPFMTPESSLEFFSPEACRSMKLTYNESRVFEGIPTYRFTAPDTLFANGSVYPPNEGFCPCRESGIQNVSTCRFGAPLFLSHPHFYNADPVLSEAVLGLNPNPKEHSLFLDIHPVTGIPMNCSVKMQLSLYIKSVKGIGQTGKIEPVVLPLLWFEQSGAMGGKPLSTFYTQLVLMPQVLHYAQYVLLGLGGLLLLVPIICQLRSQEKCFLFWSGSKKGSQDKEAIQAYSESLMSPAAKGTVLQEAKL
# TMEM16A inh = inhibitors of mouse TMEM16A calcium-activated chloride channel. Q8BHY3. normalized B-score (activity score, 25-100; higher = stronger inhibition) at 10 µM. hit rate 1.2% among 310,000. AID 588511. HEK293 TMEM16A/YFP iodide influx fluorescence, ionomycin;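 active means ratio plate-corrected score three or more library SD toward inhibition, starting fluorescence score within five deviations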;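 further: score derived from kinetic fluorescence span divided by baseline fluorescence per well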
# Active calls of the source: *; i = inactive; ? = inconclusive; nt = no result shown.
SMILES,DNA FID counter,Kir21 block,TMEM16A act,SR-BI DiI-HDL act,SR-BI DiI inh,TMEM16A inh
Cc1ccc(N(CCC#N)C(=O)CSc2nc3ccccc3c(=O)[nH]2)cc1,nt,nt,i,3,-3,nt
Cc1[nH]n(-c2ccccc2)c(=S)c1C=Nc1ccc([N+](=O)[O-])cc1,-3,nt,i,-11,11,i
COc1ccc(-c2csc(NC(=O)c3ccccc3NS(=O)(=O)c3ccc(C)cc3)n2)cc1,-25,-0.87,i,-93,93*,100*
CCOc1ccc(NC(=O)/C(C#N)=C\c2ccc(N3CCCC3)c(C)c2)cc1,nt,nt,i,-101,101*,nt
CCCN1CCC(N(CCc2ccccc2)Cc2ccccc2)CC1,15,-3.1,i,-6,6,i
C#Cc1ccc(CN2CCCC(C(=O)Nc3ccccc3Oc3cccnc3)C2)cc1 (configuration not stated),12,-5.1*,i,-10,10,i
Cc1cccc(C)c1-n1c(C)cc(/C=N\Nc2ccc([N+](=O)[O-])cn2)c1C,-5,0.84,i,-80,80*,i
NC(=O)C1=C[C@H](c2ccc(C(F)(F)F)cc2)C[C@H](OCc2ccc(CO)cc2)O1,-28,-4.8*,i,-5,5,i
COc1cc([N+](=O)[O-])ccc1NC(=S)NNC(=O)c1ccc2c(c1)OCO2,-26,1.1,i,-26,26,100*
CN(C)CCNC(=O)c1ccc(COc2ccc(Cl)cc2Cl)cc1,31,-4.8*,i,6,-6,i
Cc1ccc(C(OC(=O)c2ccco2)C(=O)NC(C)(C)C)cc1 (configuration not stated),-15,-0.01,i,25,-25,i
COCCCNC(=O)c1c(NC(=O)C2COc3ccccc3O2)sc2c1CCCC2 (configuration not stated),-5,-0.86,i,-76,76*,i
CCCN(CC(=O)Nc1ccccc1OC)CC(=O)c1c(N)n(Cc2ccccc2)c(=O)n(C)c1=O,nt,nt,i,16,-16,nt
Cc1ccsc1C(=O)OCC(=O)NC1CCCC(C)C1C (configuration not stated),nt,nt,i,9,-9,nt
Cc1ccc(Cl)cc1NS(=O)(=O)c1ccc2oc(=O)ccc2c1,-9,-0.88,i,nt,nt,i
CC(C)Nc1nnc(SCC(=O)Nc2ccc3c(c2)C(=O)c2ccccc2C3=O)s1,6,0.26,i,-27,27,i
Cc1ccc(CN=C(Nc2ccccc2)NC2CCCCC2)cc1,15,-6.5*,i,13,-13,i
Cc1cccc(/C=N/NC(=O)c2c(-c3ccccc3)noc2C)c1O,-22,0.51,i,-102,102*,i
Cc1[nH]n(-c2ccc([N+](=O)[O-])cc2)c(=O)c1C=NCC1CCCO1 (configuration not stated),8,0.21,i,-20,20,i
COc1cc2nc(CN3CCN(S(=O)(=O)c4ccc(Cl)cc4)CC3)[nH]c(=O)c2cc1OC,-26,2.4,-39*,10,-10,i
CC(C)=C1CCC(C)CC1=NNC(N)=S (configuration not stated),nt,nt,i,-62,62,nt
Cc1nnc(SCC(=O)NC2CCS(=O)(=O)C2)n1Cc1ccccc1 (configuration not stated),-1,0.03,i,66*,-66,i
CN(C(=O)c1ccc(C#N)cc1)c1nnc(-c2cnccn2)s1,-4,0.89,-5.2*,nt,nt,i
OCC(O)C1OC(c2ccccc2)OC(CO)C1O (configuration not stated),nt,nt,i,1,-1,nt
O=C(NCc1nnc2c(C(F)(F)F)cc(Cl)cn12)c1ccc2c(c1)OCO2,-23,0.01,i,28,-28,i
SMILES,DNA FID counter,Kir21 block,TMEM16A act,SR-BI DiI-HDL act,SR-BI DiI inh,TMEM16A inh
O=C(Nc1ccccc1)Nc1ccc(F)c([N+](=O)[O-])c1,10,0.21,i,-11,11,25*
COc1ccc(S(=O)(=O)N2CCc3ccccc3C2)cc1OC,-15,-4.2*,i,-36,36,i
O=C1NC(=Nc2ccccc2Cl)S/C1=C\c1cccc([N+](=O)[O-])c1,-12,0.81,i,13,-13,25*
COc1ccc(NC(=O)C(c2ccc(Cl)cc2)C(C)C)cn1 (configuration not stated),-16,-0.9,i,11,-11,i
CCOc1ccc(N(C)S(=O)(=O)c2ccc(C)c(C(=O)Nc3nnc(C4CC4)s3)c2)cc1,nt,nt,i,-18,18,nt
CN1CCN(CCCN2c3ccccc3Sc3ccc(C(F)(F)F)cc32)CC1,20,-4.4*,i,?,-238,i
COc1ccc(-c2cc(-c3cc(F)ccc3O)[nH]n2)cc1OC,-4,0.27,i,-72,72*,i
CCc1cc(/C(Cc2csc(C)n2)=N/O)c(O)cc1O,-8,-4.4*,i,4,-4,i
O=c1oc2ccccc2c(Nc2cc3ccccc3cc2O)c1[N+](=O)[O-],-3,-1.3,i,-30,30,100*
O=C(Cn1ncc2c3ccccc3n(Cc3ccccc3)c2c1=O)NCc1ccco1,-4,0.49,i,nt,nt,i
NC(=O)C(=O)NN=C1C2CC3CC(C2)CC1C3,-1,3.1,i,3,-3,i
COc1ccc(OCC(=O)Nc2ccc(N3CCN(C(=O)c4ccccc4C)CC3)cc2)cc1,-33,0.45,i,-77,77*,i
CC(C)(C)N(Cc1ccccc1)C(=O)COC(=O)C1CC(=O)N(Cc2ccccc2)C1 (configuration not stated),nt,nt,i,-26,26,nt
Cc1ccc(NC(=O)CN(C)S(=O)(=O)c2cccc3cccnc23)cc1C,-28,1.1,i,-13,13,i
O=S(=O)(Nc1ccc(-c2ccc(N3CCOCC3)nn2)cc1)c1ccc(Cl)c(Cl)c1,nt,-1.1,i,8,-8,25*
CC(=O)c1c(C)[nH]c(C(=O)Nc2ccc(Cl)c(S(=O)(=O)N(C)C)c2)c1C,-4,-0.77,i,-82,82*,i
Cc1cc(OCc2cc(C(=O)N3CCN(CC4CC4)CC3)no2)cc(C)c1Cl,-3,-2,i,-4,4,i
CC(C)(C)N(Cc1ccccc1)C(=O)COC(=O)C1CCN(c2ccc(C(F)(F)F)cn2)CC1,nt,nt,-44*,-10,10,nt
CC(C)c1ccc2c(c1)CCC1C(C)(CN)CCCC21C (configuration not stated),26,-6.1*,i,7,-7,i
Cc1occc1C(=O)NNC(=O)CN1C(=O)NC(C)(c2ccccc2)C1=O (configuration not stated),nt,-1.4,i,-20,20,i
CC[C@H]1CCCCc2ccccc2[C@@H](C(=O)C[C@@H](O)CC(C)=O)OC1=O,nt,nt,nt,3,-3,nt
CC1=[N+](C)c2ccc3ccccc3c2C1(C)C,-2,-0.37,i,223*,-223,i
O=C(C[C@@H]1C/C=C\C[C@H](Cc2ccc(F)cc2)C(=O)OCCNC1=O)N[C@H](CO)Cc1ccccc1,nt,nt,i,-3,3,nt
